Assay results taken from PubChem BioAssay AID588830 (Broad Institute, 2011).
Activity calls are given as the source filed them.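 How the source made its calls: active means fitted IC50 for falling signal at or below ten times the top tested dose; inconclusive means flat fit with 30 to 70% signal loss, or poor fit; inactive means the rest.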

Columns and labels:
[1] = ATP-based viability of SR-BI CHO cells – cell-based, CellTiter-Glo luminescence, 3 h, dry powder, cytotoxicity control for SR-BI HDL uptake inhibitor project, dose response (AID 588830); settings: ldlA[mSR-BI] CHO cells viability, CellTiter-Glo ATP, 3 h
How it was run: (§1)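 Material: ldlA[mSR-BI] cells, scavenger receptor B1-expressing line; Buffer or medium: PSG and 10% FCS in Ham's F12; Doses: 8-concentration series per compound, added by pin transfer; Timing: 3 h at 37 °C, then 10 min with reagent; Signal: luminescence of cellular ATP via Cell Titer Glo reagent.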

[2] = tested on: ldlA[mSR-BI] CHO cells viability, CellTiter-Glo ATP, 3 h; experiment: as above
How it was run: as §1

Compound	activity change, negative = cytotoxicity ([1]; at 35 µM (top of the series))	further results
Cc1cc(C)c2c(c1)NC(c1cc3c(cc1Br)OCO3)C1CC=CC21 (centres undefined)	-9.46% (inactive)	
CC(OC(=O)c1cccc(NS(C)(=O)=O)c1)C(=O)Nc1ccc(N2CCOCC2)cc1 (centres undefined)	-7.82% (inactive)	
O=C(Nc1ccc(-c2nc3ccc(NC(=O)c4ccc(Cl)cc4)cc3[nH]2)cc1)c1ccc(Cl)cc1	3.4% (inactive)	
Cc1ccccc1NC(=O)NCC1CCN(c2ccc(S(=O)(=O)N3CCOCC3)cc2)CC1	-8.7% (inactive)	
CCc1sc(N2C(=O)C3C4CCC(C4=C(C)C)C3C2=O)nc1-c1ccccc1 (centres undefined)	-2.48% (inactive)	
O=C(Nc1ccc(-c2nc3ccc(NC(=O)c4ccccc4)cc3[nH]2)cc1)c1ccccc1		IC50 [2]: > 70 µM (inactive)
CCC(=O)N1CCc2cc(-c3csc(NC(=O)c4ccco4)n3)ccc21	-8.77% (inactive)	
COC(=O)c1cn(C(=O)c2cccc3ccccc23)c2ccccc12	-13.3% (inactive)	
C[C@H]1CN([C@@H](C)CO)C(=O)c2cccc(NS(C)(=O)=O)c2O[C@@H]1CN(C)Cc1ccc(Cl)c(Cl)c1	1.6% (inactive)	
C[C@H]1CN([C@@H](C)CO)C(=O)c2cc(NC(=O)Cc3cn(C)c4ccccc34)ccc2O[C@@H]1CN(C)S(=O)(=O)c1ccc(F)cc1	1.18% (inactive)	
C[C@@H]1CN([C@H](C)CO)C(=O)c2cc(NC(=O)Cc3cn(C)c4ccccc34)ccc2O[C@H]1CN(C)S(=O)(=O)c1ccc(F)cc1	1.06% (inactive)	
O=C(Nc1ccccc1Cl)c1ccccc1NS(=O)(=O)c1ccccc1	-1.11% (inactive)	
COc1cccc(-c2csc(N3CCN(C(=S)Nc4cccc(Cl)c4)CC3)n2)c1	-9.99% (inactive)	
Nc1ccc(C(=O)Nc2ccc(-c3nc4ccc(NC(=O)c5ccc(N)cc5)cc4[nH]3)cc2)cc1	7.17% (inactive)	
CCOc1ccc(NC(=O)CN2CCN(CC(=O)Nc3cc(OC)cc(OC)c3)CC2)cc1		activity change, negative = cytotoxicity ([1]; at 68 µM (top of the series)): -11.7% (inactive)
COc1ccc([C@H]2CC(=O)C=C(c3cccc4c3sc3ccccc34)C2)cc1OC	-5.27% (inactive)	
C[C@@H]1CN([C@H](C)CO)C(=O)Cc2cc(NC(=O)Cc3cn(C)c4ccccc34)ccc2O[C@H]1CN(C)S(=O)(=O)c1ccc(F)cc1	1.4% (inactive)	
O=C(Nc1cc(C(F)(F)F)ccc1Cl)c1ccccc1NS(=O)(=O)c1ccc(Cl)cc1	-7.07% (inactive)	
Cc1cc(C(=O)C(C)OC(=O)C2=NNC(=O)CC2)c(C)n1-c1ccc(OC(F)F)cc1 (centres undefined)		IC50 [2]: > 70 µM (inactive)
COc1ccc(-c2nnn(CC(=O)N(C3CCCCC3)C(C)C(=O)NC3CCCC3)n2)cc1OC (centres undefined)	-4.74% (inactive)	
C[C@H]1CN([C@@H](C)CO)C(=O)c2cccc(NC(=O)Nc3ccccc3)c2O[C@@H]1CN(C)Cc1ccccc1	0.984% (inactive)	
CCn1c(COc2c(C)cccc2C)nnc1SCC(=O)N1CCN(c2ccccc2)CC1	-9.72% (inactive)	

Compound	activity change, negative = cytotoxicity ([1]; at 35 µM (top of the series))	further results
O=C(Nc1ccc(Cl)cc1C(=O)c1ccc(Cl)cc1)c1cc(Br)ccc1NS(=O)(=O)c1ccc(Cl)cc1	-10% (inactive)	
O=C(Nc1ccccc1)c1ccccc1NS(=O)(=O)c1ccc(Cl)cc1	-7.39% (inactive)	
C[C@H](CO)N1C[C@H](C)[C@H](CN(C)S(=O)(=O)c2ccc(F)cc2)Oc2ccc(NC(=O)CCC(F)(F)F)cc2C1=O	-1.99% (inactive)	
C[C@H]1CN([C@@H](C)CO)C(=O)c2cccc(NC(=O)Nc3ccccc3)c2O[C@@H]1CN(C)Cc1ccc(Cl)c(Cl)c1	-15.5% (inactive)	
CCOC(=O)N1CCC(NC(=O)c2ccc3c(c2)N(Cc2ccc(F)cc2)CCS3)CC1	-4.76% (inactive)	
C[C@H]1CN([C@@H](C)CO)C(=O)c2cccc(NC(=O)Nc3ccccc3)c2O[C@@H]1CN(C)S(C)(=O)=O	-1.01% (inactive)	
C[C@H]1CN([C@@H](C)CO)C(=O)c2cccc(NC(=O)Nc3ccccc3)c2O[C@@H]1CN(C)Cc1ccc(C(F)(F)F)cc1		IC50 [2]: 66.6 µM
COc1ccc(OC)c(CCNC(=O)c2ccc3c(c2)N(Cc2ccc(F)cc2)CCS3)c1	-5.33% (inactive)	
C[C@@H]1CN([C@H](C)CO)C(=O)c2cc(NC(=O)Cc3cn(C)c4ccccc34)ccc2O[C@H]1CN(C)S(=O)(=O)c1ccc(Cl)cc1	-0.219% (inactive)	
C[C@H](CO)N1C[C@H](C)[C@H](CN(C)S(=O)(=O)c2ccc(F)cc2)Oc2ccc(NS(C)(=O)=O)cc2C1=O	-6.43% (inactive)	
C[C@@H]1CN([C@H](C)CO)C(=O)c2cc(NC(=O)Cc3cn(C)c4ccccc34)ccc2O[C@H]1CN(C)C(=O)Nc1ccc(F)cc1	4.57% (inactive)	
O=C(Nc1ccc(-c2nc3cc(NC(=O)c4ccccc4Cl)ccc3o2)cc1)c1ccccc1Cl	11.9% (inactive)	
C[C@H]1CN([C@@H](C)CO)C(=O)c2cccc(NC(=O)Nc3ccc(F)cc3)c2O[C@@H]1CN(C)Cc1ccc(Cl)c(Cl)c1	-26.7% (inactive)	
Cc1cc(C)n(CC(=O)NC2CCCc3c2cnn3-c2ccc(C)c(C)c2)n1 (centres undefined)	-4.16% (inactive)	
C[C@H]1CN([C@@H](C)CO)C(=O)c2cccc(N(C)C)c2O[C@@H]1CN(C)Cc1ccc(Cl)c(Cl)c1	-3.41% (inactive)	
CC(C)(C)NC(=O)N1CCN(c2ncccc2C(F)(F)F)CC1	-3.5% (inactive)	
O=C(Nc1cccc(NC(=O)c2cc([N+](=O)[O-])ccc2Cl)n1)c1cc([N+](=O)[O-])ccc1Cl	-7.2% (inactive)	
C[C@H](CO)N1C[C@H](C)[C@H](CN(C)S(=O)(=O)c2ccc(F)cc2)Oc2ccc(NC(=O)Cc3cn(C)c4ccccc34)cc2C1=O	-10% (inactive)	
Cc1cc(SC(C)C(=O)Nc2ncc(Cl)cc2Cl)nc2ccccc12 (centres undefined)	-10.7% (inactive)	
O=C(Nc1ccc(-c2nc3ccc(NC(=O)c4ccccc4[N+](=O)[O-])cc3[nH]2)cc1)c1ccccc1[N+](=O)[O-]	6.32% (inactive)	
CCOC(=O)Nc1cccc(NC(=O)c2cc(OC)cc(OC)c2)c1	-7.68% (inactive)	
C[C@H]1CN([C@@H](C)CO)C(=O)c2cc(NC(=O)Cc3cn(C)c4ccccc34)ccc2O[C@H]1CN(C)S(=O)(=O)c1ccc(F)cc1		activity change, negative = cytotoxicity ([1]; at 30 µM (top of the series)): -1.92% (inactive)

Compound	activity change, negative = cytotoxicity ([1]; at 35 µM (top of the series))	further results
CNC[C@@H]1Oc2ccc(NC(=O)Cc3cn(C)c4ccccc34)cc2C(=O)N([C@H](C)CO)C[C@H]1C	-4.04% (inactive)	
CC(C)NC(=O)Nc1cccc2c1O[C@H](CN(C)Cc1ccc(Cl)c(Cl)c1)[C@@H](C)CN([C@@H](C)CO)C2=O	3.31% (inactive)	
C[C@H]1CN([C@@H](C)CO)C(=O)c2cccc(NC(=O)Nc3ccccc3)c2O[C@@H]1CN(C)C	-1.76% (inactive)	
C[C@@H]1CN([C@H](C)CO)C(=O)c2cc(NC(=O)Cc3cn(C)c4ccccc34)ccc2O[C@H]1CN(C)S(=O)(=O)c1ccccc1	1.08% (inactive)	
C[C@@H]1CN([C@H](C)CO)C(=O)c2cc(NC(=O)Cc3cn(C)c4ccccc34)ccc2O[C@H]1CN(C)S(C)(=O)=O	3.58% (inactive)	
Cc1ccc2oc(-c3cccc(NC(=O)c4cc(-n5cnnc5)ccc4Cl)c3)nc2c1		IC50 [2]: 12.8 µM
C[C@@H]1CN([C@@H](C)CO)C(=O)c2cc(NC(=O)Cc3cn(C)c4ccccc34)ccc2O[C@H]1CN(C)S(=O)(=O)c1ccc(F)cc1	-8.52% (inactive)	
C[C@H]1CN([C@@H](C)CO)C(=O)c2cc(NC(=O)Nc3ccccc3)ccc2O[C@@H]1CN(C)Cc1ccc(Cl)c(Cl)c1	-3.67% (inactive)	
CCOc1ccccc1/C=C/c1onc(C)c1S(=O)(=O)N1CCC(C(=O)NC(C)(C)C)CC1		IC50 [2]: > 70 µM (inactive)
C[C@H](CO)N1C[C@H](C)[C@H](CN(C)S(=O)(=O)c2ccc(F)cc2)Oc2ccc(NC(=O)Cc3ccccc3)cc2C1=O	-1.65% (inactive)	
Cc1ccc(-c2nnc(N3CCC(C)CC3)c3ccccc23)cc1C		IC50 [2]: 68.5 µM
C[C@H](CO)N1C[C@H](C)[C@@H](CN(C)S(=O)(=O)c2ccc(F)cc2)Oc2ccc(NC(=O)Cc3cn(C)c4ccccc34)cc2C1=O	-0.528% (inactive)	
O=C(Nc1cc(Cl)ccc1Cl)c1cc(Br)ccc1NS(=O)(=O)c1ccc(Cl)c([N+](=O)[O-])c1	-11.2% (inactive)	
O=C(Nc1ccc(-c2nc3cc(NC(=O)c4ccccc4[N+](=O)[O-])ccc3o2)cc1)c1ccccc1[N+](=O)[O-]	1.25% (inactive)	
CC(C)OCCCNC(=O)c1ccc(C2SCC(=O)N2Cc2ccco2)cc1 (centres undefined)	-4.74% (inactive)	
N#Cc1sc2nc(C3CC3)cc(-c3ccc(Cl)cc3)c2c1N	-7.15% (inactive)	
C[C@@H]1CN([C@@H](C)CO)C(=O)c2cc(NC(=O)Cc3cn(C)c4ccccc34)ccc2O[C@@H]1CN(C)S(=O)(=O)c1ccc(F)cc1	2.84% (inactive)	
CCc1cc2cc3c(cc2nc1SCC(=O)OC(C)C)OCO3	-2% (inactive)	
O=C(Nc1ccc(-c2nc3cc(NC(=O)c4ccc(NC(=O)c5cccc6ccccc56)cc4)ccc3[nH]2)cc1)c1ccc(NC(=O)c2cccc3ccccc23)cc1	2.1% (inactive)	
C[C@@H]1CN([C@H](C)CO)C(=O)c2cc(NC(=O)Cc3cn(C)c4ccccc34)ccc2O[C@@H]1CN(C)S(=O)(=O)c1ccc(F)cc1	2.73% (inactive)	
